Data reported in ChEMBL document CHEMBL3992526, “Antagonizing NOD2 Signaling with Conjugates of Paclitaxel and Muramyl Dipeptide Derivatives Sensitizes Paclitaxel Therapy and Significantly Prevents Tumor Metastasis” (J Med Chem, 2017).

Experiments:
[1] = AUC (0 to t) in tumor of LLC tumor bearing C57BL/6N mouse at 18 mg/kg, iv up to 24 hrs by LC-MS/MS analysis; assay type: ADME, organism-based, Neoplasm; conditions: in vivo
Method in brief: (§1)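 Tumour-tissue pharmacokinetics in LLC tumour-bearing mice after a single iv injection of PTX at 18 mg/kg, equimolar to the conjugate at 30 mg/kg. Analyte concentrations were measured in tumour tissue over time (n=5 mice). Tmax is given in h and Cmax in nmol/g.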

[2] = target: Nucleotide-binding oligomerization domain-containing protein 2 (Homo sapiens, UniProt Q9HC29); test: Inhibition of MDP-induced human NOD2 signaling expressed in HEK-Blue cells preincubated for 3 hrs followed by MDP-stimulation for 20 hrs by spectrophotometry based SEAP reporter gene assay; assay type: cell-based
Chain of Nucleotide-binding oligomerization domain-containing protein 2 (Q9HC29 whole entry, the tested form may be a part): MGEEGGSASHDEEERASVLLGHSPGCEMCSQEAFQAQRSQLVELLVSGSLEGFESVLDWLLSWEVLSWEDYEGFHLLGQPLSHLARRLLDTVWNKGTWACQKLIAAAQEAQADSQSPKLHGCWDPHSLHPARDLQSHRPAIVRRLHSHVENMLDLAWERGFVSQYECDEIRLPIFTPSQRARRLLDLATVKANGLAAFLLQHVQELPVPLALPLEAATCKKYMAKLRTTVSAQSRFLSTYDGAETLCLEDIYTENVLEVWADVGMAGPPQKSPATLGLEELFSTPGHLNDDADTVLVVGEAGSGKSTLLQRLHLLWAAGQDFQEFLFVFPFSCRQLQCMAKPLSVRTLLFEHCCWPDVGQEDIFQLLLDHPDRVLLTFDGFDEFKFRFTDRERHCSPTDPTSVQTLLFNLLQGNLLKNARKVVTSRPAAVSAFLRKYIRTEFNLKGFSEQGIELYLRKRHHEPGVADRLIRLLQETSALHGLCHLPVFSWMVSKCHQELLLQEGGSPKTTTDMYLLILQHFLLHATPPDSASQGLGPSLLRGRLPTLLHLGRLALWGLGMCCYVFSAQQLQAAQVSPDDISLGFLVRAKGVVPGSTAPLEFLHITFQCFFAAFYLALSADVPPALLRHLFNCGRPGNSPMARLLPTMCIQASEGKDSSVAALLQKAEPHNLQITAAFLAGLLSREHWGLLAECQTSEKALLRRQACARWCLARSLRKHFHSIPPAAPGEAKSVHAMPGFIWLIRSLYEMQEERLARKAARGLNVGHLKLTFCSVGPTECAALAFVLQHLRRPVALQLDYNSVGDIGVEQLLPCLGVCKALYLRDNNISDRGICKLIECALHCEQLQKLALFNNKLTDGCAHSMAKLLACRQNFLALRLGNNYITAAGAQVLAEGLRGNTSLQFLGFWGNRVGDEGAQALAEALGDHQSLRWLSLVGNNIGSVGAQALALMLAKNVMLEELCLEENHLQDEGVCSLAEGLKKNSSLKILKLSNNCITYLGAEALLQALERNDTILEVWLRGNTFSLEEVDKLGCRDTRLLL

[3] = Tmax in tumor of LLC tumor bearing C57BL/6N mouse at 18 mg/kg, iv by LC-MS/MS analysis; assay type: ADME, organism-based, Neoplasm
Method in brief: (§2)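 Mice bearing LLC tumors were given a single iv injection at equimolar doses: the conjugate at 30 mg/kg or paclitaxel at 18 mg/kg. Tumor tissue was sampled over time. Intact conjugate, released paclitaxel and MDA-linker were quantified in tumor tissue (nmol/g). Tmax and Cmax were taken from tumor concentration profiles, n=5 per group.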

[4] = Drug level in tumor of LLC tumor bearing C57BL/6N mouse treated with MTC-220 at 30 mg/kg, iv up to 24 hrs by LC-MS/MS analysis relative to paclitaxel alone; assay type: ADME, organism-based, Neoplasm; conditions: in vivo; method in brief: as §2
[5] = Cmax in tumor of LLC tumor bearing C57BL/6N mouse at 18 mg/kg, iv by LC-MS/MS analysis; assay type: ADME, organism-based, Neoplasm; set-up: dose 18 mg/kg, route intravenous; conditions: in vivo; method in brief: as §1

Question: Which AUCt [1] does the source give for `CC(=O)O[C@H]1C(=O)[C@@]2(C)[C@H]([C@H](OC(=O)c3ccccc3)[C@]3(O)C[C@H](OC(=O)[C@H](O)[C@@H](NC(=O)c4ccccc4)c4ccccc4)C(C)=C1C3(C)C)[C@]1(OC(C)=O)CO[C@@H]1C[C@@H]2O` [PACLITAXEL] here?
Answer: 46.62 nmol·h/g

Question: And the IC50 [2]?
Answer: 7.94 µM

Question: What about the Tmax [3] of the same compound?
Answer: 1.05 h

Question: And the “fold change (FC)” value [4]?
Answer: 2

Question: And the Cmax [5]?
Answer: 4.85 nmol/g
